Test results reported in ChEMBL document CHEMBL2413044, “Synthesis and biological evaluation of potential threonine synthase inhibitors: Rhizocticin A and Plumbemycin A” (Bioorg Med Chem, 2013).
The source made the active and inactive calls.

Experiments:
Assay type in all cases: functional, organism-based
[1] = system: Saccharomyces cerevisiae; experiment: Antifungal activity against Saccharomyces cerevisiae at 3.5 to 1050 ug/L after 24 hrs by YNB medium disc diffusion method in absence of amino acids
Method in brief: (§1)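 Disk diffusion on yeast-seeded agar plates (20 g/L agar added), either malt extract medium or YNB without amino acids. Sterile 6 mm paper disks held varying amounts of compound, matching the liquid-assay concentrations. The growth-inhibition zone diameter was measured after 24 h at 28 °C.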

[2] = system: Candida albicans; experiment: Antifungal activity against Candida albicans at 3.5 to 1050 ug/L after 24 hrs by YNB medium disc diffusion method in absence of amino acids; method in brief: as §1
[3] = system: Saccharomyces cerevisiae; experiment: Antifungal activity against Saccharomyces cerevisiae at 3.5 to 1050 ug/L after 24 hrs by microdilution method
Method in brief: (§2)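 Yeast microdilution in 24-well plates. Wells were seeded at OD600 0.1 and grown aerobically with the compound (range as in the assay line) for 24 h at 28 °C with agitation. Growth was read as OD600. Runs were in triplicate in YPD, malt extract (20 g/L), RPMI 1640, and YNB without amino acids.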

[4] = system: Nakaseomyces glabratus; experiment: Antifungal activity against Candida glabrata at 3.5 to 1050 ug/L after 24 hrs by YNB medium disc diffusion method in absence of amino acids; method in brief: as §1
[5] = system: Saccharomyces cerevisiae; experiment: Antifungal activity against Saccharomyces cerevisiae at 3.5 to 1050 ug/L after 24 hrs by malt extract medium disc diffusion method; method in brief: as §1
[6] = system: Nakaseomyces glabratus; experiment: Antifungal activity against Candida glabrata at 3.5 to 1050 ug/L after 24 hrs by microdilution method; method in brief: as §2
[7] = system: Candida albicans; experiment: Antifungal activity against Candida albicans at 3.5 to 1050 ug/L after 24 hrs by microdilution method; method in brief: as §2
[8] = system: Nakaseomyces glabratus; experiment: Antifungal activity against Candida glabrata at 3.5 to 1050 ug/L after 24 hrs by malt extract medium disc diffusion method; method in brief: as §1
[9] = system: Candida albicans; experiment: Antifungal activity against Candida albicans at 3.5 to 1050 ug/L after 24 hrs by malt extract medium disc diffusion method; method in brief: as §1
[10] = system: Pseudomonas aeruginosa; experiment: Antibacterial activity against Pseudomonas aeruginosa 2 to 10 ug/L after 24 hrs by Stephenson-Wetham medium disc diffusion method in absence of amino acids
Method in brief: (§3)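 Agar diffusion. Sterile 6 mm paper disks carrying different amounts of compound were placed on Stephenson–Wetham agar (20 g/L agar) pre-seeded with the indicator bacterium. Amounts matched those of the liquid test. After 24 h at 37 °C, the diameter of the growth-inhibition zone was measured.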

[11] = system: Pseudomonas aeruginosa; experiment: Antibacterial activity against Pseudomonas aeruginosa 2 to 10 ug/L after 24 hrs by microdilution method
[12] = system: Escherichia coli; experiment: Antibacterial activity against Escherichia coli 2 to 10 ug/L after 24 hrs by microdilution method
[13] = system: Bacillus subtilis; experiment: Antibacterial activity against Bacillus subtilis 2 to 10 ug/L after 24 hrs by Stephenson-Wetham medium disc diffusion method in absence of amino acids; method in brief: as §3
[14] = system: Bacillus subtilis; experiment: Antibacterial activity against Bacillus subtilis 2 to 10 ug/L after 24 hrs by microdilution method
[15] = system: Listeria innocua; experiment: Antibacterial activity against Listeria innocua 2 to 10 ug/L after 24 hrs by Stephenson-Wetham medium disc diffusion method in absence of amino acids; method in brief: as §3
[16] = system: Pseudomonas aeruginosa; experiment: Antibacterial activity against Pseudomonas aeruginosa 2 to 10 ug/L after 24 hrs by Stephenson-Wetham medium disc diffusion method; method in brief: as §3
[17] = system: Listeria innocua; experiment: Antibacterial activity against Listeria innocua 2 to 10 ug/L after 24 hrs by microdilution method
[18] = system: Listeria innocua; experiment: Antibacterial activity against Listeria innocua 2 to 10 ug/L after 24 hrs by Stephenson-Wetham medium disc diffusion method; method in brief: as §3
[19] = system: Escherichia coli; experiment: Antibacterial activity against Escherichia coli 2 to 10 ug/L after 24 hrs by Stephenson-Wetham medium disc diffusion method in absence of amino acids; method in brief: as §3
[20] = system: Bacillus subtilis; experiment: Antibacterial activity against Bacillus subtilis 2 to 10 ug/L after 24 hrs by Stephenson-Wetham medium disc diffusion method; method in brief: as §3
[21] = system: Escherichia coli; experiment: Antibacterial activity against Escherichia coli 2 to 10 ug/L after 24 hrs by Stephenson-Wetham medium disc diffusion method; method in brief: as §3

Measured: Activity

N=C(N)NCCC[C@H](N)C(=O)N[C@@H](/C=C\CP(=O)(O)O)C(=O)O
inactive: [1] | [2] | [3] | [4] | [5] | [6] | [7] | [8] | [9]

C[C@H](N)C(=O)N[C@@H](CC(=O)O)C(=O)N[C@@H](/C=C\CP(=O)(O)O)C(=O)O
not listed: [1] | [2] | [3] | [4] | [5] | [6] | [7] | [8] | [9]
inactive: all other assays above
